# Bioassay records: PubChem BioAssay, several laboratories
# An excerpt weighted towards active compounds, which were near 1.2% of everything screened.
# proCasp3 act = activators of human procaspase-3. recombinant procaspase-3 D3A, Ac-DEVD-pNA absorbance 405 nm. activation, % at 8.5 µM. 330,000 compounds, 0.11% hits. AID 463141;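 active = activation above the mean of all tested compounds plus 3 SD, cut at about 21% in these data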;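 note: 0% = DMSO alone and 100% = DMSO wells spiked with extra 5 µM PC-3 D3A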
# Target sequence (P42574 whole entry D9A/D28A/D175A): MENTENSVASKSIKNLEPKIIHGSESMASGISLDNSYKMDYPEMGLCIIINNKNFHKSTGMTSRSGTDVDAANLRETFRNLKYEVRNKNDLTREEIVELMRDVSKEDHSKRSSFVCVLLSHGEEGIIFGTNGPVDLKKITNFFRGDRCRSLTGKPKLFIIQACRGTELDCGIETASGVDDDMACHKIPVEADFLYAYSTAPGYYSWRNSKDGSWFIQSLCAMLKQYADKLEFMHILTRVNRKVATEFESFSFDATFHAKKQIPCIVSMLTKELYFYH
#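 Compound: 8.5 µM single point, 0.8% DMSO / Material: Autoprocessing-dead procaspase-3 D3A mutant enzyme / Timing: 1 h preincubation plus 2 h reaction at 25 °C / Medium: Zinc-free HEPES/NaCl buffer with 0.01% Triton X-100 at pH 7.4 / Technique: 405 nm absorbance of p-nitroaniline, reads at 0 and 120 min / Repeats: one well per compound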
# ARFGAP1 inh = inhibits rat ARF GTPase activating protein 1; 360,000 compounds, 0.26% hits; Arfgap1-stimulated ARF1 GTP hydrolysis, GDP FP detection; inhibition, % at 16.5 µM;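 active = inhibition above a per-plate limit, mean inhibition of low control wells plus 3 SD, cut at about 25% in these data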;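 note: 0% = DMSO wells with enzyme and 100% = wells lacking Arfgap1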
# Target sequence (Q62848 1-136 limits assumed): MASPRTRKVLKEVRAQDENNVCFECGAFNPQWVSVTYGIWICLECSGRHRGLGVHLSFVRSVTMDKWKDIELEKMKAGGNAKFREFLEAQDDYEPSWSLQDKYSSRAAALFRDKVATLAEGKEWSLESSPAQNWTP
#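 Material: truncated rat Arfgap1 GAP domain; Incubation: compound-enzyme preincubation 20 min, reaction 120 min, detection 60 min, 25 °C; Read-out: percent inhibition of Arfgap1-stimulated GTP hydrolysis; Technique: FP, GDP Alexa 633 tracer displaced from anti-GDP antibody, 620/688 nm; Controls: No-Arfgap1 wells (100%) versus DMSO full-reaction wells (0%); Replication: single well per compound.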
# LANA-H2A inh = blocks KSHV LANA binding to histone H2A/H2B; cell-free LANA-H2A/H2B peptide, fluorescence polarization; inhibition, % (no concentration beside the values); 320,000 compounds, 0.6% hits; in the data active = inhibition mostly above about 10%, no sharp cut-off; inactive = mostly below about 6.7%
# procasp7 counter = activates human procaspase-7, counter-screen for procaspase-3 activators | P55210 | recombinant procaspase-7, Ac-DEVD-pNA absorbance 405 nm; D23A/D198A/D206A triple mutant, cannot self-cleave; scale: DMSO 0, 5 µM enzyme 100 | activation, % at 8.5 µM | 330,000 compounds, 0.093% hits | AID 463210;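 active = percent activation above the screen-wide mean plus 3 SD, cut at about 25% in these data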
# Target sequence (P55210 whole entry D23A/D198A/D206A): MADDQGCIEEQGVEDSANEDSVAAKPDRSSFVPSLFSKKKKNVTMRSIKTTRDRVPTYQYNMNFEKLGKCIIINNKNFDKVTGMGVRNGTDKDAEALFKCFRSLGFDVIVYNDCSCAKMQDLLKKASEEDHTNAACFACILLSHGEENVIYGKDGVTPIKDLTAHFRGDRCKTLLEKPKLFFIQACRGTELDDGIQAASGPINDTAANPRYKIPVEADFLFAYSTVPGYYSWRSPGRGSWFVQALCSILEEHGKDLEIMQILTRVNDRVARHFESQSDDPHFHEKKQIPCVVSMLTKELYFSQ
#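 System: Uncleavable procaspase-7 mutant enzyme; Amount: 2 µM procaspase-7 mutant as dispensed; Schedule: 1 h compound preincubation, 2 h substrate cleavage, 25 °C; Measured by: 405 nm absorbance of p-nitroaniline; Evaluation: percent activation from buffer-corrected 0–120 min absorbance change; Control set: low DMSO alone, high DMSO plus 5 µM PC-7.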
# Yeast superoxide = caloric restriction mimetics inhibiting age-related superoxide in yeast; S. cerevisiae aged cells, superoxide DHE fluorescence; active compounds read low; superoxide response (% of plate mean), % at 10 µM; 330,000 compounds, 0.18% hits;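 active = superoxide response under a set limit, about three screen SD below normal, cut at about 65% in these data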;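 note: yeast aged for seven days with compound at 30 °C before DHE staining; 100% = average MFI of all compound-treated wells on the plate with controls excluded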
# ASAP1 GAP inh = inhibitors of human ASAP1 ArfGAP activity; Q9ULH1; ASAP1-stimulated ARF1 GTP hydrolysis, GDP FP detection; 360,000 compounds, 0.19% hits; AID 624377; inhibition, % at 16.5 µM; in the data active = inhibition above about 25%;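 note: 0% = vehicle with enzyme and substrate and 100% = no enzyme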
# CR mimetic CP = confirmation of caloric restriction mimetics inhibiting yeast age-related superoxide | S. cerevisiae aging, superoxide DHE fluorescence; active compounds read low | 850 compounds, 1% hits | shares compounds with Yeast superoxide | superoxide response (% of plate), % at 10 µM;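 active = superoxide signal below 65% of the plate average of sample wells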;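 note: cells aged with compound for 7 days at 30 degrees C before staining; 100% equals mean DHE fluorescence of all compound wells on the plate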
# DHE counter = compound alters DHE oxidation or fluorescence in yeast | shares compounds with Yeast superoxide | S. cerevisiae BY4741, flow cytometry; active compounds read low | fluorescence response, % at 10 µM | 850 tested, under 10 active;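 active = fluorescence response below 15%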;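 note: percent of the mean fluorescence averaged over all compound wells on the plate; lower means stronger quenching of DHE signal or ROS scavenging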
# PC3 dual counter = counter-screen: procaspase-3 (human) activation; AID 493114; recombinant PC-3 D3A, Ac-DEVD-pNA absorbance 405 nm; aspartates 9, 28, 175 changed to alanine; 100% = enzyme control; shares compounds with procasp7 counter; activation, % at 8.5 µM; 290 tested, under 10 active;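 active = mean percent activation across triplicates above a set limit taken from the earlier primary procaspase-3 screen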;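 note: 0% = DMSO wells and 100% = DMSO wells with 5 µM added PC-3 D3A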
# Procasp7 act = procaspase-7 (human) activation, dual activator confirmation; AID 493115; 290 tested, under 10 active; recombinant procaspase-7, Ac-DEVD-pNA absorbance 405 nm; D23A/D198A/D206A mutant that cannot self-cleave; shares compounds with procasp7 counter; activation, % at 8.5 µM;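 active = mean activation above a set limit carried over from the earlier primary screen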;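 note: 0% = DMSO only and 100% = DMSO with added 5 µM PC-7 enzyme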
# * = called active by the depositor; nt = not tested or not shown.
SMILES,proCasp3 act,ARFGAP1 inh,LANA-H2A inh,procasp7 counter,Yeast superoxide,ASAP1 GAP inh,CR mimetic CP,DHE counter,others
C[C@]12CCC3C(CC[C@H]4C[C@@H](O)CC[C@]34C)C1C[C@@H](Br)[C@H]2O (stereo partly specified),-4,0,2,4,77,-7,104,112,
CC(C)(C)c1ccc(C(=O)C2CCCN(C3CCC3)C2)cc1 (stereo unspecified),8,-8,-5,11,65*,13,121,119,
C[C@]12CCC3C(CC[C@H]4C[C@@H](O)CC[C@]34C)C1CC[C@@H]2OC(=O)[C@H](N)CCCCN (stereo partly specified),2,1,-6,0,82,10,73,98,
C[C@]12CC[C@H](N)CC1=CCC1C2CC[C@@]2(C)C1CC[C@@H]2O (stereo partly specified),-5,-8,3,-6,123,-3,nt,nt,
C[C@]12CCC3C(CC[C@@H]4[C@H]5O[C@H]5CC[C@]34C)C1CC[C@@H]2O (stereo partly specified),nt,-9,nt,nt,nt,0,78,93,
CC12CCC3C(CCC4CC(=O)C(C(O)C(F)(F)F)CC43C)C1CCC2O (stereo unspecified),nt,7,nt,nt,nt,9,101,115,
C[C@]12CCC3C(CC[C@H]4C[C@@H](O)CC[C@]34C)C1[C@H]1CN=N[C@H]1[C@@H]2O (stereo partly specified),-8,2,4,-7,108,2,134,120,
CN1CCN(c2ccc(F)cc2N)CC1,0,-2,-3,3,86,-15,nt,nt,
Cc1ccc(C)c(Cn2c(C(=O)O)c(C=O)c3ccccc32)c1,3,10,-14,-7,110,1,nt,nt,
Cc1ncoc1C(=O)NCC1=C(c2ccc3ccccc3c2)C[C@@H]2CC[C@H]1N2Cc1ccco1,nt,4,nt,nt,nt,-2,nt,nt,
COc1ccc(OCC(=O)N2CCN(CC3CC4C=CC3C4)CC2)cc1 (stereo unspecified),4,-1,3,-3,107,7,nt,nt,
c1ccc(-c2ccc(CN3Cc4ccccc4-n4nncc4C3)cc2)cc1,nt,1,nt,nt,nt,12,nt,nt,
CC(C)(C)c1ccc(C(=O)C2CCCN(Cc3ccon3)C2)cc1 (stereo unspecified),4,-8,2,-7,94,13,nt,nt,
C[C@]12CCC3C(C[C@@H](O)[C@H]4C[C@@H](O)CC[C@]34C)C1CC[C@@H]2O (stereo partly specified),2,1,2,5,104,-17,96,95,
CCOc1ccc(C2SCC(=O)Nc3c2c(=O)[nH]n3C2CCCCCC2)cc1 (stereo unspecified),2,1,3,1,62*,-7,105,96,
C[C@]12CCC(=O)C=C1CCC1C2CC[C@@]2(C)C1CC[C@@H]2O (stereo partly specified),6,-5,-3,9,92,-20,nt,nt,
COc1ccc(/C=C/C(=O)NC(=S)N2C[C@H]3C[C@H](C2)c2cccc(=O)n2C3)cc1,-2,-10,-1,-6,69,-2,nt,nt,
O=C(O)C1C2c3ccccc3C(=O)C1(C(=O)O)c1ccccc12 (stereo unspecified),nt,-4,nt,nt,nt,-13,nt,nt,
CSCCC(NC(=O)CCC(=O)OC1CC[C@H]2[C@@H]3CC[C@H]4CC(=O)CC[C@]4(C)[C@H]3CC[C@]12C)C(=O)O (stereo partly specified),1,-3,0,-1,97,-6,83,105,
CC(C)(C)c1ccc(CSc2cnn(C(C)(C)C)c(=O)c2Cl)cc1,2,-2,2,12,110,6,nt,nt,
CC(C)CNC(=O)c1c(N)n(Cc2ccc3c(c2)OCO3)c2nc3ccccc3nc12,-5,14,6,71*,93,4,nt,nt,PC3 dual counter=-29;Procasp7 act=-34
CCSc1nnc([C@@H](N)Cc2ccccc2)o1,2,5,-1,7,108,1,nt,nt,
Cc1ccc[n+](CC(O)Cn2c3ccccc3c3ccccc32)c1 (stereo unspecified),-5,-10,1,-1,52*,-5,92,91,
Cn1c(O)c(/C=C2/C=CC=N2)c(=O)[nH]c1=O,-7,-6,-3,-8,97,-14,nt,nt,
COc1ccc(CC2C(=O)NC(C)C(=O)N(C)C3C(=O)N(C)C(Cc4ccc(O)c(c4)Oc4ccc(cc4)C3O)C(=O)NC(C)C(=O)NC(C)C(=O)N2C)cc1 (stereo unspecified),nt,9,nt,nt,nt,-2,nt,nt,
SMILES,proCasp3 act,ARFGAP1 inh,LANA-H2A inh,procasp7 counter,Yeast superoxide,ASAP1 GAP inh,CR mimetic CP,DHE counter,others
CC12CCC3C(CCCC4CC(=O)CCC43C)C1CCC2O (stereo unspecified),nt,-3,nt,nt,nt,-14,nt,nt,
C[C@]12CCC3C(CC[C@H]4C[C@@H](O)CC[C@]34C)C1CCC2=O (stereo partly specified),2,nt,-1,-5,63*,nt,90,103,
C[C@]12CCC(=O)C[C@H]1CC[C@@H]1[C@@H]2CC[C@]2(C)[C@@H](O)CC[C@@H]12,3,nt,-1,2,73,nt,99,118,
COc1ccc(-n2c(O)c(C(C)=NCC3CCCO3)c(=O)[nH]c2=O)cc1 (stereo unspecified),5,3,2,7,56*,-1,107,126,
CNc1ccc2nc3ccccc3[n+](C)c2c1,-9,8,6,-14,62*,-1,62*,110,
CC(=O)OC1CC[C@@]2(C)C(=CC(=O)C3C4CCC(OC(C)=O)[C@@]4(C)CCC32)C1 (stereo partly specified),-12,-10,6,3,90,4,nt,nt,
O=C1NCN(c2ccccc2)C12CCN(C(c1nnnn1C1CCCC1)C1CC1)CC2 (stereo unspecified),nt,4,nt,nt,nt,-6,nt,nt,
